Measurements reported in paper PMC12824664 (Blood, 2025).

Key:
[1] = target: wild type BTK (Homo sapiens, UniProt Q06187); assay: biochemical; format: binding; conditions: read-out: residence time t1/2
[2] = system: relapsed/refractory chronic lymphocytic leukemia; assay: Phase 1/2 BRUIN trial, pirtobrutinib monotherapy, response per iwCLL 2018; format: in vivo, human
Procedure, shortened: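 Relapsed/refractory CLL patients pretreated with covalent BTK inhibitors received test compound monotherapy in a multicenter phase 1/2 trial. Response followed iwCLL 2018 criteria, with data cutoff 5 May 2023. ORR was the proportion with best response of partial response with lymphocytosis or better, with 2-sided 95% CI from the exact binomial. PBMCs at baseline and progression underwent targeted NGS; a more sensitive assay had 0.5% VAF LoD.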

[3] = system: BTK mutants with kinase activity (Y545N, V416L, T474I, C481S+T474I) in Ramos BTK KO cells; format: cell-based; conditions: variants with kinase activity vs wild type

wild type BTK, sequence (Q06187 whole entry): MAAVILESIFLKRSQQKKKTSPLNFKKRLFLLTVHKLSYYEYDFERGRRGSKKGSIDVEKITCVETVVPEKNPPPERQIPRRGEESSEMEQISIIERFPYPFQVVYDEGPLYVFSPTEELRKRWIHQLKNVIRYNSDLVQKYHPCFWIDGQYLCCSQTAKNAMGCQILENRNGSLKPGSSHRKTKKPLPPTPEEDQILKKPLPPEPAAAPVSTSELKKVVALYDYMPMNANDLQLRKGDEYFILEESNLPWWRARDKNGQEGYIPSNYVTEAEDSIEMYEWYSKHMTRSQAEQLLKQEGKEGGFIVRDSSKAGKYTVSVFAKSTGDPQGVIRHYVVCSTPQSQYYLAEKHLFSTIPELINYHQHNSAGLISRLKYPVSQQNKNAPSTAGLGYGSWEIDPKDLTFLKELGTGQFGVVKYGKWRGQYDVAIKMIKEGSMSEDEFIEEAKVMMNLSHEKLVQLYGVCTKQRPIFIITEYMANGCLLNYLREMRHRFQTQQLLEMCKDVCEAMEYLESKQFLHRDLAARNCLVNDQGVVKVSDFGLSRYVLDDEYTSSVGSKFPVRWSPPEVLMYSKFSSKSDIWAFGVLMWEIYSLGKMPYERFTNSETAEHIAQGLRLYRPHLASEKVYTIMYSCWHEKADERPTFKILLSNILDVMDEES

In the case of `COc1ccc(F)cc1C(=O)NCc1ccc(-c2nn([C@@H](C)C(F)(F)F)c(N)c2C(N)=O)cc1` [Pirtobrutinib], the residence time [1] is reported as 336 min, the BOR ([2]; 3 patients with detectable BTK L528W at baseline) is reported as “partial response, stable disease, and PD” and the BOR ([2]; 6 patients with detectable BTK T474x at baseline) is reported as “PR (4), SD (1), and PD (1”. The “Median PFS (95%CI)” value ([2]; Patients with PD and longitudinal samples n=88) was 10.3 months, the “patients who experienced PD on pirtobrutinib” value ([2]; overall population, median follow-up of 29 months, 139 patients) was 57% and the “median PFS” value ([2]; patients with baseline BTK T474x (standard and high sensitivity), 95% CI, 7.4-22.3) was 9.2 months. For the same molecule, the “sensitivity to inhibition in cellular BTK phosphorylation assays” value [3] was “less sensitive”.
